ARFGAP1 inh: inhibits rat ARF GTPase activating protein 1; Q62848; Arfgap1-stimulated ARF1 GTP hydrolysis, GDP FP detection; inhibition, % at 16.5 µM; 360,000 compounds, 0.26% hits;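 active means inhibition above a per-plate limit, mean inhibition of low control wells plus 3 SD, cut at about 25% in these data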
Target sequence (Q62848 1-136 limits assumed): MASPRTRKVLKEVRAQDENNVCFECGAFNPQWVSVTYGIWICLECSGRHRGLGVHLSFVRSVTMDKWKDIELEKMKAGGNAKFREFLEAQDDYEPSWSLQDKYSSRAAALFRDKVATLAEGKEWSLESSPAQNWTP
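Repeats: one replicate per compound; assay system: rat Arfgap1 catalytic domain, aa 1-136; times: enzyme reaction 120 min at 25 °C after 20 min preincubation; detection: FP of antibody-bound GDP Alexa 633 tracer, ex 620/em 688 nm; benchmarks: high control wells lacking Arfgap1, low control full reaction with DMSO; reagent: human ARF1(Δ1-17)-GTP substrate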
GalR3 antag: human GalR3 antagonism. HEK293 GalR3-CNG cAMP membrane potential fluorescence; galR3 body fused to GalR1 C-terminus. inhibition, % at 3 µM. 360,000 compounds, 0.44% hits;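 active means inhibition above the screen-wide average plus 3 SD, cut at about 13% in these data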;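 further: forskolin and galanin both at EC90 stimulate the cells; cAMP rise reported by CNG channel membrane potential dye signal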
Target sequence (O60755 1-299 limits assumed): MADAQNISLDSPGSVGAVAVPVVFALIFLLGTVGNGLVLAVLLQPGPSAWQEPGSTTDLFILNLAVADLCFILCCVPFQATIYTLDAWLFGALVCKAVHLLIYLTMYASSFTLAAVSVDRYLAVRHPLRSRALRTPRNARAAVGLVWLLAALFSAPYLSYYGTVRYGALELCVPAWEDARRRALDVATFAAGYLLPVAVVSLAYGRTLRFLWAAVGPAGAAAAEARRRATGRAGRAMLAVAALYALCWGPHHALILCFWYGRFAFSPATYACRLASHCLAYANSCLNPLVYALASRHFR
ASAP1 GAP inh: blocks human ASAP1-stimulated Arf1 GTP hydrolysis | GDP FP detection | inhibition, % at 16.5 µM | 360,000 compounds, 0.19% hits | AID 624377; in the data active means inhibition above about 25%
Rin1-Abl PPI inh: human Rin1-Abl interaction inhibition; TR-FRET Rin1/Abl binding, biochemical; AID 588664; inhibition, % at 7.35 µM; 360,000 compounds, 0.4% hits; in the data active means inhibition above about 5%, passing the limit was not always enough
Rin1 Abl conf: confirmation of inhibitors of human Rin1-Abl interaction. shares compounds with Rin1-Abl PPI inh. TR-FRET Rin1-Abl binding, purified proteins. inhibition, % at 7.35 µM. 1,300 compounds, 49% hits. AID 602124
GFP quencher: GFP fluorescence interference artifact; shares compounds with Rin1-Abl PPI inh; inhibitors/quenchers counterscreen; inhibition, % at 6.75 µM; 1,300 compounds, 8.5% hits;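 further: ABL1-eGFP fusion protein alone without its partner RIN1-SBP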
GFP quench dose: quenches GFP in dose response, Rin1-Abl counter-screen | IC50, µM | GFP fluorescence interference/quenching counterscreen | 230 tested, under 10 active | shares compounds with Rin1-Abl PPI inh; call rule not given here;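 further: ABL1-eGFP fusion protein alone without its RIN1 binding partner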
A number is an active result; . = inactive; / = not tested or not shown. Hits are enriched below; roughly 1.2% of the tested compounds scored in any of these assays. Unless noted, no stated cut-off is given here; in the data, active means inhibition above about 6.5%; inactive means the rest.

SMILES	ARFGAP1 inh	GalR3 antag	ASAP1 GAP inh	Rin1-Abl PPI inh	Rin1 Abl conf	GFP quencher	others
COC(=O)c1ccc(Cn2cnc3c(sc4nc(N5CCOCC5)c5c(c43)CCCC5)c2=O)o1	.	.	.	8.7	7.1	.
COc1ccc(C2C(C(=O)N3CCN(c4ccccn4)CC3)CCC(=O)N2c2ccc(OC)cc2)cc1 (stereo not given)	.	.	.	7.5	.	.
NC(=S)N=Nc1c(O)[nH]c2ccc(F)cc12	.	.	.	.	/	/
CN(C)CCCNC(=O)c1c(N)[nH]c(C(=O)c2ccc(Br)cc2)c1-c1ccc(Br)cc1	.	.	.	/	/	/
CCn1c(CCc2ccccc2)nnc1SCC(N)=O	.	.	.	6.9	.	.
O=C(COC(=O)c1cc[n+]([O-])cc1)Nc1ccc(SC(F)F)cc1	.	.	.	.	/	/
CCCCN1CC(COCc2ccccc2)Oc2cccc(N3CCCCC3)c2S1(=O)=O (stereo not given)	.	.	.	/	/	/
COc1ccc(NC(=O)c2nnn(CC(=O)Nc3ccc4c(c3)OCO4)c2N)cc1OC	.	.	.	.	/	/
CSc1ccc(C2C(C#N)=C(N)Oc3cc4c(cc32)OCO4)cc1 (stereo not given)	.	.	.	.	/	/
CCOc1ccc(-c2nnc(N3CCOCC3)c3ccccc23)cc1	.	.	.	12	6.7	.
CCN1CCN(Cc2oc(CO)cc(=O)c2O)CC1	.	.	.	5.0	.	.
CCNC(=O)C1(C)CCCN(Cc2cccc(Oc3ccccc3)c2)C1 (stereo not given)	/	/	/	.	/	/
COc1ccc(OC)c(CCNC(=O)Cc2ccc(NC3=NC4CS(=O)(=O)CC4S3)cc2)c1 (stereo not given)	.	/	.	11	13	.
O=C(O)/C=C/C(=O)Nc1ccc(-n2ccc(C(F)(F)F)n2)cc1	.	.	.	6.4	.	.
C=C(C)Cn1c(C(C)NC(=O)CCC)nc2ccccc21 (stereo not given)	.	.	.	8.6	.	.
COC(=O)c1cc2c(c3c4cc(OC)ccc4n(S(=O)(=O)c4ccc(F)cc4)c13)C(=O)N(C)C2	.	.	.	/	/	/
COC(=O)CC#C[C@H](C)[C@@H](NS(=O)(=O)c1ccc([N+](=O)[O-])cc1)C(C)(C)C	.	.	.	/	/	/
c1ccc(CNc2nc(NCCc3ccncc3)c3sccc3n2)cc1	.	.	.	20	10	.
Cc1ccc(NC(=O)CSc2nnc3n2CCCCC3)cc1	.	.	.	6.0	.	.
O=C(COc1ccccc1)Nc1ccncc1	.	.	.	.	/	/
COc1ccc(OC)c(/C=N/NC(=O)c2cccc3ccccc23)c1	.	.	.	6.9	.	.
CN(C)CCNc1ncnc2c1sc1nc(N3CCOCC3)c3c(c12)CC(C)(C)SC3	.	.	.	27.0	25.9	.	GFP quench dose=.
O=C(O)CCCC(=O)OCCCCc1cccs1	.	.	.	.	/	/
COc1ccc(C2NC(=S)N(Cc3ccc(Cl)cc3)C(C)=C2C(C)=O)cc1 (stereo not given)	.	.	.	/	/	/
COc1ccc(NC(=O)CSc2nc(N)cc(=O)[nH]2)cc1S(=O)(=O)N1CCCCC1	.	.	.	11	7.7	.
Cc1ccccc1NC(=O)c1ccc(CN2CCc3ccccc3C2)cc1	.	.	.	.	/	/
Cc1ccc(-n2c(SCc3cc(=O)n4ccsc4n3)nnc2-c2cccnc2)c(C)c1	.	.	.	17	19	.	GFP quench dose=.
C[C@@H]1COc2cccc(N3CCCC3)c2S(=O)(=O)N1	.	.	.	/	/	/
Cc1nn(-c2ccccc2)c(C)c1-c1cc(C(=O)N/N=C/c2cccnc2)[nH]n1	.	.	.	/	/	/
COc1ccc(C2c3c4c(n(C)c3CCN2C)CCN(C)C4c2ccc(OC)cc2)cc1 (stereo not given)	.	.	.	6.5	.	.

Assay outcomes as filed in PubChem BioAssay.
